PP5 primary – blocks human protein phosphatase 5 activity. inhibition, % at 6.7 µM. 320,000 tested, 0.18% active. P53041. purified PP5c, OMFP substrate fluorescence. AID 1987;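 active means inhibition above the campaign's mean inhibition across all tested compounds plus 3 SD, cut at about 9.5% in these data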;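 further: 0% = DMSO only and 100% = 100 µM cantharidin control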
Apaf1 inhib – blocks human Apaf-1 apoptosome activity. O14727. reconstituted apoptosome caspase-3 activity, DEVD-Rh110 fluorescence. inhibition, % at 20 µM. 330,000 tested, 0.71% active; active means inhibition of at least 40% at 20 µM;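 further: plate controls were DMSO wells for no effect and DEVD-CHO caspase inhibitor wells for full effect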
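Material: biochemical Apaf-1 apoptosome reconstitution. Medium: Hepes buffer, pH 7.5. Also added: cytochrome c activation, bis-DEVD rhodamine 110 substrate. Timing: 30 min compound preincubation, 50 min activation, room temperature. Measured by: rhodamine 110 fluorescence at Ex 480/Em 540 nm.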
GSTO1 counter – counter-screen for RBBP9 inhibitors: inhibitors of human GSTO1; P78417; recombinant GSTO1, activity-based probe fluorescence polarization; inhibition, % at 5.96 µM; 300,000 tested, 1.1% active;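 active means inhibition above the campaign mean inhibition plus 3 SD, cut at about 35% in these data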;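 further: 0% = GSTO1-1 with DMSO and 100% = wells lacking GSTO1-1 enzyme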
PP1 inh – blocks human PP1-alpha phosphatase, a PP5 counter-screen. P62136. purified PP1alpha, OMFP fluorescence. inhibition, % at 6.7 µM. 320,000 tested, 0.9% active. AID 2235;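 active means inhibition above the mean inhibition of all tested compounds plus 3 SD, computed separately for each screening campaign, cut at about 15% in these data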
TDP2 inh – blocks human TDP2 phosphodiesterase activity; O95551; recombinant TDP2, T5PNP hydrolysis, p-nitrophenol absorbance 415 nm; inhibition, % at 12.8 µM; 370,000 tested, 0.34% active; AID 720702;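 active means inhibition above the mean of all tested compounds plus 3 SD, set per campaign, cut at about 25% in these data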;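 further: 0% = DMSO with enzyme and 100% = buffer with substrate but no TDP2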
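System – recombinant human TDP2 · Quantity – TDP2 enzyme at 120 nM final · Doses – single concentration, 12.8 µM nominal, with 1% DMSO · Incubation – 2 h at 37 °C · Measured by – epi absorbance of p-nitrophenol freed from T5PNP by hydrolysis · Read-out – % inhibition relative to enzyme-containing and enzyme-free wells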
Apaf-1 inh conf2 – confirmation of Apaf-1 inhibitors | shares compounds with Apaf1 inhib | reconstituted apoptosome, caspase-3 DEVD-Rh110 fluorescence | inhibition, % at 20 µM | 1,800 tested, 25% active | AID 504614;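 active means mean inhibition of at least 40% at 20 µM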;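 further: plate controls were DMSO wells for no effect and DEVD-CHO caspase inhibitor control wells for full effect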
Rh110 interf inh – interferes with Rh110 fluorescence, flagging false Apaf-1 inhibitors. shares compounds with Apaf1 inhib. Rh110 fluorescence interference, quenched caspase reaction. activation (fluorescence interference), % at 20 µM. 1,800 tested, under 10 active;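 active means signal rise of 40% or more at 20 µM, treated as a fluorescence artifact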
Fluor interf inh – Apaf-1 inhibitor counter-screen fluorescence artifact. shares compounds with Apaf1 inhib. fluorescence interference counterscreen, Apaf-1 assay format. IC50, µM. 460 tested, under 10 active. AID 588538; call rule not given here
An asterisk follows results filed as active; x = not tested or not shown; ! = repeats disagree. Shown are actives, neighbours in structure and some others; about 2.1% of the full set was active somewhere.

SMILES	PP5 primary	Apaf1 inhib	GSTO1 counter	PP1 inh	TDP2 inh	Apaf-1 inh conf2	Rh110 interf inh	others
COc1cc(/C=C/c2cc[n+](C)cc2)ccc1OCC(=O)Nc1ccc(Cl)c(Cl)c1	3	73*	0	12	6	46*	6	Fluor interf inh=>100
Clc1ccc(CSc2nnc(-c3ccccn3)n2Cc2ccco2)cc1Cl	x	x	x	x	-1	x	x
CN1CCN(CC(=O)N2CCn3c4c(c5cc(C6CCCCC6)ccc53)CCCC42)CC1 (centres undefined)	1	58*	5	4	x	37	7
Cc1cnc(NC(=O)CSc2nc3ccccc3s2)s1	3	2	-7	1	-1	x	x
CCOC(=O)c1nn(-c2ccc(C)c(C)c2)c(=O)c2c(N)scc12	7	56*	18	4	15	41*	11	Fluor interf inh=>100
Cc1cccc(N2CCN(S(=O)(=O)c3ccc(S(=O)(=O)N4CCCC4)cc3)CC2)c1C	0	6	0	-2	3	x	x
Cc1ccc(OCC(=O)Nc2sc3c(c2C#N)CC(C)(C)NC3(C)C)cc1	0	-22	5	-5	-7	x	x
Cc1cccnc1NC(=O)c1ccc(S(=O)(=O)N2CCCC2)cc1	x	x	x	x	14	x	x
CCCCNC(=O)C[C@@H]1C(=O)N(Cc2ccc(OC)cc2)C2=CCN(C(=O)OC(C)(C)C)C[C@]21C(=O)OCC	x	x	x	x	-6	x	x
CCOc1ccc(NC(=S)Nc2cccc3ccccc23)cc1	0	66*	3	-2	-2	-16	1
CC1=C(C(=O)N(C)C)CC(CC(=O)NCc2cccs2)C(=O)N1Cc1ccc(F)cc1 (centres undefined)	x	x	x	x	10	x	x
CCOC(=O)c1sc(N/N=C/c2ccc(N(C)C)cc2)nc1C	2	-11	5	2	-18	x	x
COc1ccc(N2CCN(C(=O)C3CCN(S(=O)(=O)c4ccc5c(c4)CC(C)N5C(=O)C4CC4)CC3)CC2)cc1 (centres undefined)	x	x	x	x	-8	x	x
CC(C)n1cnc2c(N(C)c3ccccc3)nc(N(CCN(C)C)Cc3ccccc3)nc21	3	44*	-1	-2	1	20	12
COc1ccccc1-n1c(N)c(C(=O)NCC2CCCO2)c2nc3ccccc3nc21 (centres undefined)	3	69*	15	0	4	15	7
CCN(CC(=O)Nc1ccc2c(c1)OCCO2)C(=O)/C=C/c1ccc(OC)cc1OC	1	64*	8	-7	9	37	15
O=S(=O)(/N=C/N1CCOCC1)c1ccc(Cl)cc1	1	43*	6	-3	4	11	-3
CCCN(CC(=O)Nc1ccccc1C)C(=O)CCCOc1ccc(Br)cc1	1	53*	x	7	4	43*	9	Fluor interf inh=>100
COc1ccc(O)c(/C=N/Nc2nc(C)cc(-c3ccccc3)n2)c1	2	-10	17	1	2	x	x
Nn1c(SCC(=O)Nc2ccccc2-c2ccccc2)nnc1-c1cc(-c2ccc(F)cc2)n[nH]1	x	x	x	x	-9	x	x
CCCCN(C(=O)CCC(=O)OCC(=O)NCc1ccccc1)c1c(N)n(CCC)c(=O)[nH]c1=O	2	10	x	0	-1	x	x
CCN(CC)C(=O)CC[C@@H]1CC[C@]2(CCCN(C(=O)C3CCCCC3)C2)O1	x	x	x	x	2	x	x
COC(=O)C1CCCN(C(=O)C(Cc2ccc3c(c2)OCO3)NC(C)=O)C1 (centres undefined)	x	x	x	x	4	x	x
COc1cc(/C=C2/C(=O)N(c3ccc(Br)cc3)N=C2C)cc(OC)c1OC	x	94*	x	x	x	7	1
O=C(O)[C@H](Cc1ccccc1)NC(=O)[C@H]1O[C@@H](n2ccc(=O)[nH]c2=O)[C@H](O)[C@@H]1O	x	x	x	x	2	x	x
SMILES	PP5 primary	Apaf1 inhib	GSTO1 counter	PP1 inh	TDP2 inh	Apaf-1 inh conf2	Rh110 interf inh	others
Nc1[nH]c(C(=O)c2ccc(Br)cc2)c(-c2ccc3ccccc3c2)c1C(=O)NCCc1c[nH]c2ccccc12	x	x	x	x	1	x	x
O=C(/C=C/c1ccc(-c2ccccc2[N+](=O)[O-])o1)c1ccco1	4	43*	29	0	-1	19	-2
CC1=NN(c2ccc(Cl)cc2)C(=O)C1C(c1ccccc1O)c1c(C)[nH]n(-c2ccc(Cl)cc2)c1=O (centres undefined)	4	97*	72*	-3	x	42*	4	Fluor interf inh=>100
C#CCOCCOCCOCCNc1nc(N2CCN(C(=O)[C@H](CCC(=O)O)n3cc(C(N)[C@H](C)CC)nn3)CC2)nc(N2CCN(C(=O)[C@H](Cc3cc4ccccc4[nH]3)n3cc(C(N)[C@H](C)CC)nn3)CC2)n1 (some centres undefined)	2	-6	4	2	x	x	x
CCn1c(SCC(=O)Nc2ccc(S(=O)(=O)Nc3cc(C)nc(C)n3)cc2)nc2sc(C)c(C)c2c1=O	x	x	x	x	5	x	x
CCOC(=O)C1=NOC(C(=O)NCCO)(C(=O)C2CC2)C1 (centres undefined)	x	x	x	x	-5	x	x
COc1cc(NC(=O)C(OC(=O)CNC(=O)c2ccccc2)c2ccccc2)cc(C(F)(F)F)c1 (centres undefined)	x	x	x	x	3	x	x
COC(=O)C1=C(C)N(Cc2ccccc2)C(=NCCc2c[nH]c3ccccc23)N[C@H]1c1ccccc1	x	69*	x	x	x	33	4
S=C(Nc1cccnc1)Nc1cccc2cnccc12	-1	86*	16	-4	10	16	1
CC(C)[C@H](CN1CCC[C@H]1CN1C(N)=NC[C@H]1C(C)C)N1C[C@@H](Cc2ccccc2)N(CCCC2CCCC2)C1=N	x	63*	x	x	x	6	0
C[C@@H]1COc2cc(Br)ccc2S(=O)(=O)N1Cc1cn(Cc2ccc(C(F)(F)F)cc2)nn1	x	x	x	x	7	x	x
CN(Cc1ccccc1)c1oc(-c2ccco2)nc1C#N	1	41*	-3	-2	7	15	-3
COC(=O)[C@]12CCCCC=C1N(Cc1ccc(OC)cc1)C(=O)[C@@H]2CC(=O)N1CCC(c2ccccc2)CC1	x	x	x	x	2	x	x
Cn1c(=O)c2c(nc(CN3CCc4ccccc4C3)n2Cc2cccc(Cl)c2)n(C)c1=O	1	51*	0	10	4	20	2
CCC(=O)Nc1c(S(=O)(=O)c2ccc(C)cc2)c2nc3ccccc3nc2n1C(C)c1ccccc1 (centres undefined)	3	44*	1	2	-2	15	4
COCCN1Cc2cc(C(=O)OC)c3c(c2C1=O)c1ccccc1n3S(=O)(=O)c1ccc(C)cc1	x	x	x	x	-11	x	x
COc1ccc(N2CCN(Cc3nc4scc(-c5ccccc5)c4c(=O)[nH]3)CC2)cc1	2	44*	2	2	-5	0	6
O=C(Nc1ccc(-c2cccc(F)c2)cc1)C1CCCN(Cc2ccccn2)C1 (centres undefined)	4	40*	-5	7	2	15	0
Cc1ccccc1NC(=O)CSc1nnc(-c2cc(-c3ccccc3)n[nH]2)n1N	x	x	x	x	0	x	x
O=c1[nH]c(=O)n(C2CCCCCC2)c(O)c1C=NCc1ccc(F)cc1	3	40*	2	6	-16	23	7
COc1ccccc1NC(=S)Nc1cccc2cnccc12	-1	97*	8	-1	2	10	3

High-throughput results: PubChem BioAssay, several laboratories
